ChEMBL document CHEMBL1138558, “Synthesis of some new 1,2,4-triazoles, their Mannich and Schiff bases and evaluation of their antimicrobial activities” (2009)

What was measured:
Assay type in all cases: functional
[1] = system: Pseudomonas aeruginosa; test: Antimicrobial activity against Pseudomonas aeruginosa ATCC 27853 at 10 ug after 18 hrs by agar-well diffusion method; conditions: ATCC 27853, 18 h, read-out: IZ
[2] = system: Yersinia pseudotuberculosis; test: Antimicrobial activity against Yersinia pseudotuberculosis ATCC 911 at 10 ug after 18 hrs by agar-well diffusion method; conditions: ATCC 911, 18 h, read-out: IZ
Outline: (§1)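 Bacteria suspended in Mueller Hinton broth at about 10⁶ cfu/mL, flood-inoculated onto Mueller Hinton agar and dried. Test substance placed into 5-mm wells bored with a sterile cork-borer. Incubation 18 h at 35 °C, then the inhibition zone around each well measured.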

[3] = system: Bacillus cereus; test: Antimicrobial activity against Bacillus cereus 702 Roma at 10 ug after 18 hrs by agar-well diffusion method; conditions: read-out: IZ
[4] = system: Staphylococcus aureus; test: Antimicrobial activity against Staphylococcus aureus ATCC 25923 at 10 ug after 18 hrs by agar-well diffusion method; conditions: ATCC 25923, 18 h, read-out: IZ
[5] = system: Enterococcus faecalis; test: Antimicrobial activity against Enterococcus faecalis ATCC 29212 at 10 ug after 18 hrs by agar-well diffusion method; conditions: ATCC 29212, 18 h, read-out: IZ
[6] = system: Escherichia coli; test: Antimicrobial activity against Escherichia coli ATCC 25922 at 10 ug after 18 hrs by agar-well diffusion method; conditions: ATCC 25922, 18 h, read-out: IZ; outline: as §1
[7] = system: Candida tropicalis; test: Antimicrobial activity against Candida tropicalis ATCC 13803 at 5 ug after 18 hrs by agar-well diffusion method; conditions: ATCC 13803, 18 h, read-out: IZ
Outline: (§2)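 Yeast suspended in Mueller Hinton broth and diluted to about 10⁶ cfu/mL, then flood-inoculated onto Sabouraud Dextrose Agar and dried. 5-mm wells cut with a sterile cork-borer and filled with test substance. Plates incubated 18 h at 35 °C. Read-out is the zone of inhibition.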

[8] = system: Candida albicans; test: Antimicrobial activity against Candida albicans ATCC 60193 at 5 ug after 18 hrs by agar-well diffusion method; conditions: ATCC 60193, 18 h, read-out: IZ; outline: as §2

Molecule `CC1(C)S[C@@H]2[C@H](NC(=O)[C@H](N)c3ccccc3)C(=O)N2[C@H]1C(=O)O` [AMPICILLIN] has a zone of inhibition at 10 µg/disc [1] of 18 mm, a zone of inhibition at 10 µg/disc [2] of 18 mm and a zone of inhibition at 10 µg/disc [3] of 15 mm. It also gave a zone of inhibition at 10 µg/disc [4] of 35 mm, a zone of inhibition at 10 µg/disc [5] of 10 mm and a zone of inhibition at 10 µg/disc [6] of 10 mm.

With `OC(Cn1cncn1)(Cn1cncn1)c1ccc(F)cc1F` [FLUCONAZOLE] the zone of inhibition at 5 µg/disc [7] was 25 mm and the zone of inhibition at 5 µg/disc [8] was 25 mm.
